Assay outcomes from PubChem.
CHRM5 PAM – positive allosteric modulators of human muscarinic M5 receptor; P08912; CHO-K1 hM5, Fluo-8 calcium, ACh EC20 PAM; 0% = ACh EC20, 100% = ACh EC100; activation, % at 3 µM; hit rate 0.3% among 360,000;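 active = activation above the run cutoff, the mean activation of all test compounds plus 3 SD, cut at about 18% in these data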
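system = human M5 receptor in CHO-K1 cells | reagent = EC20 acetylcholine as agonist stimulus | compound dosing = single-point, 3 µM nominal | incubation = Fluo-8 loading 80 min at 37 °C plus 30 min room temperature | detection = Fluo-8 calcium dye fluorescence, kinetic read | benchmarks = low control EC20 acetylcholine (0%), high control EC100 acetylcholine (100%)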
M1 antag – human CHRM1 antagonism; inhibition, % at 3 µM; CHO-K1 hM1, Fluo-8 calcium fluorescence, ACh EC80 antagonist; P11229; hit rate 1.3% among 360,000; AID 588852;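 active = percent inhibition above its own plate's cutoff, namely the mean of that plate's compound wells plus 3 SD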;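 note: peak over basal fluorescence ratio during 140 s after agonist addition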
Target sequence (P11229 whole entry, looked up): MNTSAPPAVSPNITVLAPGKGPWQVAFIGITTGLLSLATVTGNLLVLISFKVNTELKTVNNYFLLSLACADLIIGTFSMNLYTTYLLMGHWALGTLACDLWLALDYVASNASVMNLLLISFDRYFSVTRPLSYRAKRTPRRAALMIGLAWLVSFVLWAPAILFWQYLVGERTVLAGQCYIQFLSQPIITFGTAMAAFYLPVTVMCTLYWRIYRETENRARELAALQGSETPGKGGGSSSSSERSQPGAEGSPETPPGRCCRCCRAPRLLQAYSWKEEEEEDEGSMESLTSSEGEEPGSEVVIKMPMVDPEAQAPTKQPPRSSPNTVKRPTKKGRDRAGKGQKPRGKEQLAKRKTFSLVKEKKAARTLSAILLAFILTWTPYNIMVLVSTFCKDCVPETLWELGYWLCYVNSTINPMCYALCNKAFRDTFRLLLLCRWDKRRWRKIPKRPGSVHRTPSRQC
CHRM1 PAM – positive allosteric modulators of human M1 muscarinic receptor | P11229 | CHO-K1 hM1, Fluo-8 calcium fluorescence, ACh EC20; 0% = ACh EC20, 100% = maximal ACh | activation, % at 3 µM | hit rate 0.088% among 360,000 | AID 588819; in the data active = activation above about 19%, passing the limit was not always enough
CHRM5 antagonist – CHRM5 antagonism in calcium assay; P08912; CHO-hM5 cells, Fluo-8 calcium fluorescence, ACh EC80; inhibition, % at 3 µM; hit rate 0.59% among 360,000; AID 624040;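 active = inhibition above a per-plate cutoff, the mean of that plate's test compounds plus 3 SD, cut at about 27% in these data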
M5 ag – CHRM5 agonism in calcium assay | CHO-K1 hM5 cells, Fluo-8 calcium fluorescence; 0% DMSO wells, 100% maximal acetylcholine response | hit rate 0.19% among 360,000 | AID 624037 | activation, % at 3 µM;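 active = activation above the run's mean over test compounds plus 3 SD, cut at about 23% in these data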;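 note: signal is peak over basal fluorescence ratio across the kinetic read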
CHRM1 agonist – agonists of human M1 muscarinic receptor. P11229. CHO-K1 hM1, Fluo-8 calcium fluorescence, agonist mode; 0% DMSO, 100% acetylcholine EC100. activation, % at 3 µM. hit rate 0.33% among 360,000;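 active = activation above the run's mean compound activation plus 3 SD, cut at about 16% in these data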;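 note: peak over basal fluorescence ratio within a 140 s kinetic read after compound addition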
Each line names hits and unclear results; the compound was inactive in the other large screens. In the library only some 2.2% were active in any assay of this set; here they are far more common.

CC12CCC(=O)C=C1CCC1C2CCC2(C)C(c3csc(N)n3)CCC12 (configuration not stated)	M1 antag 79
Cc1ccc(CSc2nc3ccncc3n2CC(=O)Nc2cc(C)cc(C)c2)cc1	none
CC(C)c1ccc(-c2cc(C(=O)N3CCOCC3)c3cc(Br)ccc3n2)cc1	none
CCC(=O)c1ccc(OCC(=O)Nc2cccc(S(=O)(=O)N3CCCCCC3)c2)cc1	M1 antag 47.4, CHRM5 antagonist 28.9
Cc1cccc(OCc2nc(C#N)c(N3CC(C)CC(C)C3)o2)c1 (configuration not stated)	none
O=c1c(Cl)c(NCCO)ncn1-c1ccccc1	none
Cc1cc(C)c(NC(=O)C2CCCO2)c(C)c1 (configuration not stated)	none
O=C(Nc1ccccc1)Nc1ccc(-n2ccc(C(F)(F)F)n2)cc1	M1 antag 68, CHRM5 antagonist 51
CCN(CC)CCNC(C(=O)Nc1cccc(C(C)=O)c1)c1ccccc1 (configuration not stated)	M1 antag 84
COc1cc2c3c(c1)c(N=NC(N)=S)c(O)n3C(C)(C)C=C2C	M1 antag 33
O=C1c2cc(Cl)ccc2-c2c(O)cc(Cl)cc21	M1 antag 35.7
COC(=O)C1C/C(=N/NS(=O)(=O)c2ccc(C)cc2)CS1 (configuration not stated)	none
CCN(CC)S(=O)(=O)c1ccc(/C=C/C(=O)Nc2ccc(Br)cc2F)cc1	M1 antag 31.4
S=C1NCCN1CC1CCN(CCC23CC4CC(CC(C4)C2)C3)CC1	M1 antag 85
Cc1ccc(S(=O)(=O)N2CCN(C(=O)c3cc(-c4cccs4)nn3-c3ccccc3)CC2)cc1	none
Cc1c(C(=O)Nc2cc(F)cc(F)c2)cnn1-c1ccccc1	none
CN(C)CCN(C(=O)c1cccc2ccccc12)c1nc2cc3c(cc2s1)OCO3	M1 antag 47
O=C(CN1CCCCC1)N1c2ccccc2Oc2ccccc21	M1 antag 74.7
CCOc1ccc2[nH]c(=O)c(C(c3nnnn3C3CCCCC3)N3CCN(C)CC3)cc2c1 (configuration not stated)	none
COc1ccc(/C(C)=N/NC(=O)c2ccc(CSc3cccc4cccnc34)cc2)cc1OC	CHRM1 agonist 51
Cc1cc(C)nc(Nc2nc3ccccc3o2)n1	none
c1ccc(CN2CCC(N3CCN(Cc4ccc5c(c4)OCO5)CC3)CC2)cc1	none
COc1ccc(C(=O)/C=C(\C)NCc2ccc3c(c2)OCO3)cc1	none
CCN(CC)S(=O)(=O)c1ccc(C)c(NC(=O)CNc2cccc(S(=O)(=O)N3CCCC3)c2)c1	none
CC(=O)C1CCC2C3C=CC4=CC(=O)CCC4(C)C3CCC12C (configuration not stated)	none
C[n+]1ccccc1N1CCN(c2ccccc2Cl)CC1	none
CCn1c(Cl)c(C=O)s/c1=N\S(=O)(=O)c1ccccc1	CHRM5 antagonist 33
Cc1nn(C(=O)c2cc3sccc3[nH]2)c(C)c1C	none
Cc1cccc([C@@H]2[C@@H]3C(=O)N(Cc4ccccc4)C(=O)[C@@H]3[C@]3(Cc4ccccc4)C(=O)N(c4cccc(F)c4)C(=O)N23)c1	none
O=C1Nc2ccc(Br)cc2/C1=C/C(=O)c1ccc2c(c1)OCO2	M5 ag 34
COc1cccc(CN2C(=O)C(C)N(C(=O)c3ccccc3)c3ccccc32)c1 (configuration not stated)	none
CC1=CC(C)(C)N=C(Nc2ccc(C)cc2)S1	M1 antag 58
O=C(Nc1ccc(Cl)c(Cl)c1)OCc1cncs1	none
CCOc1ccccc1OCC(=O)OCC(=O)c1c(N)n(CC(C)C)c(=O)n(C)c1=O	M1 antag 28
CCCN(CCC)C(=O)c1ccc2c(c1)S(=O)(=O)c1ccccc1C2=O	CHRM5 antagonist 30
Cc1cccc(-n2cc(-c3ccccc3)c3c(N4CCOCC4)ncnc32)c1	M1 antag 37.9
CCCCn1c(N)c(N(CCC(C)C)C(=O)COC(=O)c2ccc3ccccc3c2)c(=O)[nH]c1=O	none
Cn1c(=O)c(N)c2c3c(c(Br)ccc31)C(=O)c1ccccc1-2	CHRM1 agonist 16
O=C(COC(=O)c1cc([N+](=O)[O-])ccc1NCCO)Nc1ccc2c(c1)OCO2	none
CC(=O)c1ccc(N2CCN(S(=O)(=O)c3ccc4c(c3)CC(C)N4C(C)=O)CC2)cc1 (configuration not stated)	M1 antag 36.5
O=C(Oc1cccc2c(OC(=O)N3CCOCC3)cccc12)N1CCOCC1	none
CC(C)C[C@H]1CNC(=O)C(=O)N1CC1CCN(CCC(C)(C)C)CC1	none
CSc1ccccc1OCc1cc(C(=O)N2CCC(c3ccncc3)CC2)no1	M1 antag 41
CCCCNc1c2c3c(cccc3n(C)c1=O)C(=O)c1ccccc1-2	M1 antag 75, CHRM5 antagonist 71, M5 ag 140, CHRM1 agonist 141
CCOC(=O)/C=C/C(=O)Nc1ccc(Oc2ccccc2)cc1	CHRM5 antagonist 35.8
CC1(C(=O)Nc2cccc3ccccc23)CC1(Br)Br (configuration not stated)	CHRM5 antagonist 31
CCN(C(=O)COC(=O)c1c(C)c(-c2ccccc2)nc2ccccc12)C1CCS(=O)(=O)C1 (configuration not stated)	M5 ag 25.1
Cc1cc(C)nc(Nc2ncc(O)n2-c2ccccc2)n1	none
FC(F)Sc1ccc(-n2cc(-c3ccccc3)[n+]3c2CCC3)cc1	M1 antag 70
Cc1ccc(Nc2nc(-c3sc(N)nc3C)cs2)cc1	CHRM5 PAM 20
Cc1cc2ccccc2n1CCNC(=O)c1ccc(Br)o1	CHRM5 antagonist 27
